The source of these data is ChEMBL document CHEMBL1152435, “Efficacious 11beta-hydroxysteroid dehydrogenase type I inhibitors in the diet-induced obesity mouse model” (J Med Chem, 2009).

Activity calls are given as the source filed them. The rule behind the calls is not given here.

In data set [1] the test system is Mus musculus. Kind of data set: Inhibition of 11betaHSD1 in C57Bl6 mouse epididymal fat tissue assessed as conversion of [3H]cortisone to [3H]cortisol at 10 mg/kg, po after 5 hrs. Type of data set: functional. The conditions noted are these: C57Bl6, Adipose tissue. The method, boiled down:
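Mice were killed 5 h after a single oral dose. Whole liver and epididymal fat were excised, and each intact tissue was incubated in medium containing [3H]-cortisone to measure ex vivo 11β-HSD1 activity.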

Data set [2] can be described thus: Clearance in C57/B6 mouse at 2 mg/kg, iv. Type of data set: ADME, organism-based. Also on record: dose 2 mg/kg, route intravenous. The conditions noted are these: in vivo.
Data set [3] in a line: Volume of distribution at steady state in C57/B6 mouse at 2 mg/kg, iv. Type of data set: ADME, organism-based. Details: dose 2 mg/kg, route intravenous. The conditions noted are these: in vivo, read-out: Vdss.
Data set [4] in a line: AUC in C57/B6 mouse at 2 mg/kg, iv. Type of data set: ADME, organism-based. Details: dose 2 mg/kg, route intravenous. Conditions: plasma.
A short description of data set [5]: Half life in C57/B6 mouse at 2 mg/kg, iv. Also on record: dose 2 mg/kg, route intravenous. Type of data set: ADME, organism-based. Conditions: in vivo.
A short description of data set [6]: Cmax in C57/B6 mouse at 10 mg/kg, po. Type of data set: ADME, organism-based. Details: dose 10 mg/kg, route oral. Conditions: in vivo.
Data set [7] can be described thus: Tmax in C57/B6 mouse at 10 mg/kg, po. It counts as ADME, organism-based. Also on record: dose 10 mg/kg, route oral. Conditions: in vivo.
The nature of data set [8]: AUC in C57/B6 mouse at 10 mg/kg, po. Conditions: plasma. Type of data set: ADME, organism-based. Details: dose 10 mg/kg, route oral.
Data set [9] is described as follows: Half life in C57/B6 mouse at 10 mg/kg, po. Type of data set: ADME, organism-based. Details: dose 10 mg/kg, route oral. Conditions: in vivo.
The nature of data set [10]: Oral bioavailability in C57/B6 mouse at 10 mg/kg. Type of data set: ADME, organism-based. Conditions: in vivo.
In data set [11] the test system is Mus musculus. Description: Inhibition of 11betaHSD1 in DIO-C57B6 mouse liver at 30 mg/kg in food containing 0.5 mg/gram of high fat diet after 96 hrs. It counts as functional.
Data set [12] can be described thus: Drug level in DIO-C57/B6 mouse serum in stress free condition at 30 mg/kg in food containing 0.5 mg/gram of high fat diet for 31 days measured on day 4 at 10 am. It counts as ADME, organism-based. Also on record: dose 30 mg/kg. Conditions: po, read-out: Drug uptake.
A short description of data set [13]: Drug level in DIO-C57/B6 mouse liver in stress free condition at 30 mg/kg in food containing 0.5 mg/gram of high fat diet for 31 days measured on day 4 at 10 am. Type of data set: ADME, organism-based. Also on record: dose 30 mg/kg. Conditions: po, read-out: Drug uptake.
A short description of data set [14]: Drug level in DIO-C57/B6 mouse fat in stress free condition at 30 mg/kg in food containing 0.5 mg/gram of high fat diet for 31 days measured on day 4 at 10 am. It counts as ADME, organism-based. Also on record: dose 30 mg/kg. Conditions: fat (adipose tissue), po, read-out: Drug uptake.
Data set [15] in a line: Drug level in DIO-C57/B6 mouse serum in stress free condition at 30 mg/kg in food containing 0.5 mg/gram of high fat diet for 31 days measured on day 4 at 10 pm. Also on record: dose 30 mg/kg. The conditions noted are these: po, read-out: Drug uptake. It counts as ADME, organism-based.
Data set [16] in a line: Drug level in DIO-C57/B6 mouse liver in stress free condition at 30 mg/kg in food containing 0.5 mg/gram of high fat diet for 31 days measured on day 4 at 10 pm. It counts as ADME, organism-based. Details: dose 30 mg/kg. The conditions noted are these: po, read-out: Drug uptake.
Data set [17] can be described thus: Drug level in DIO-C57/B6 mouse fat in stress free condition at 30 mg/kg in food containing 0.5 mg/gram of high fat diet for 31 days measured on day 4 at 10 pm. Conditions: fat (adipose tissue), po, read-out: Drug uptake. Also on record: dose 30 mg/kg. Type of data set: ADME, organism-based.
Data set [18] deals with Mus musculus. Kind of data set: Reduction in glucose level in DIO-C57/B6 mouse serum in stress free condition administered compound at 0.5 mg/gram of high fat diet by 28 day food mix study. It counts as functional, organism-based.
In data set [19] the test system is Mus musculus. Kind of data set: Reduction in insulin level in DIO-C57/B6 mouse serum in stress free condition administered compound at 0.5 mg/gram of high fat diet by 28 day food mix study. It counts as functional, organism-based.
Data set [20] can be described thus: in vitro. Conditions: mouse, liver microsomes. For orientation: Liver microsomes are a subcellular fraction often used to study metabolism.
A short description of data set [21]: in vitro. The conditions noted are these: human, liver microsomes.
In data set [22] the test system is Cynomolgus monkey. Kind of data set: Reduction of plasma insulin level in normal cynomolgus monkey at 1 mg/kg after 8 hrs. It counts as functional, Macaca fascicularis. Details: scale not given: the % may be the effect or the level left.
The test system of data set [23] is Cynomolgus monkey. Description: Reduction of plasma insulin level in normal cynomolgus monkey at 3 mg/kg after 8 hrs. It counts as functional, Macaca fascicularis. Details: scale not given: the % may be the effect or the level left.
The nature of data set [24]: Metabolic stability in mouse liver microsomes. It counts as ADME, Microsome. The conditions noted are these: read-out: Stability.
Data set [25] can be described thus: Metabolic stability in human liver microsomes. It counts as ADME, Microsome. The conditions noted are these: read-out: Stability.

Turning to `C[C@@H]1CN(c2ccc(F)cc2C(F)(F)F)CCN1S(=O)(=O)c1ccc(C(N)=O)cc1Cl`, in the data set on Mus musculus [1], the inhibition in vivo at 10 mg/kg was determined as 80%. This molecule also showed a clearance in data set [2] of 5 mL/min/kg. For the same molecule, the Vd in data set [3] worked out at 2.6 L/kg. In addition, the AUC in data set [4] came out at 6740 ng·h/mL; in data set [8] it was 17000 ng·h/mL. The half-life was 7.3 h in [5], 7.2 h in data set [9], more than 0.5 h in “in vitro [20]” and more than 0.5 h in “in vitro [21]”. In [6], the maximum concentration (Cmax) was determined as 1440 ng/mL. Further, the time of peak concentration (Tmax) in data set [7] was determined as 4 h. Besides, the bioavailability in data set [10] came to 50%. For the same molecule, the inhibition in vivo at 30 mg/kg in the data set on Mus musculus [11] stood at 95%. The concentration at 744 h in [12] worked out at 1140 ng/mL; in data set [13] it was 8130 ng/g; in data set [14], 3620 ng/g; in data set [15], 1090 ng/mL; in data set [16], 9540 ng/g; in [17] it was 3360 ng/g. The result in the data set with Mus musculus [18] and in the data set with Mus musculus [19] was Active.
Turning to `N#Cc1ccc(-c2ccc(S(=O)(=O)Nc3cccc(N)n3)cc2)cc1`, the Activity in the data set on Cynomolgus monkey [22] is 54%; in the data set on Cynomolgus monkey [23], 60%.
With `C[C@@H]1CN(c2ccc(F)cc2C(F)(F)F)CCN1S(=O)(=O)c1cccc(-n2cncn2)c1`, the results for the half-life in [24] and in data set [25] were 0.2 h and 0.283 h, respectively.

Usually inhibition in vivo stands for the share of the control response that was lost under treatment. For orientation: clearance means the rate of elimination divided by the concentration. The term AUC denotes concentration integrated over time. As usually defined, the Cmax is the maximum level reached in the sampled fluid or tissue. One may read the Tmax as the time at which the peak concentration occurs. Usually bioavailability stands for dose-corrected exposure relative to a reference, in per cent.
